We go through three compounds from article PMC4160068 (ACS chemical biology, 2014).

Broadly, the IC50 is the point on the concentration scale where inhibition reaches its midpoint.

In series [1] the test system is A375 and SKMEL5 parental cells. Put plainly: MTS viability of parental BRAF-mutant melanoma cells under PLX4032. The settings on record: concentrations in which PLX-R derivative lines grew. The class given is cell-based.
Another series has as its target PKCδ (Homo sapiens, UniProt Q05655). Put plainly: In vitro kinase assay, PKCδ. The class given is biochemical.
Series [2] relates to melanoma cell lines with NRAS mutations (SBcl2, FM6, SKMEL2, WM1366, WM1361A, WM852). The series can be described thus: MTS cell survival assay in NRAS-mutant melanoma lines. The settings on record: 24, 48, 72 hr. The class given is cell-based. Summed up:
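Cell lines carrying NRAS Q61 mutations (SBcl2, FM6, SKMEL2, WM1366, WM1361A, WM852) exposed to test compounds at 2 or 5 µM, or 0.2 or 0.5 µM (0.1 and 2 µM also in SBcl2). MTS read at 24, 48 and 72 hr. Controls: DMSO vehicle and 2 µM negative control compound. Mean of triplicates ± SD; p versus DMSO at 72 hr.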

For the next series, the system named is SBcl2 melanoma cells. The series can be described thus: Clonogenic colony assay. The class given is cell-based. The settings on record: SBcl2, 1 µM, 48 hr of drug exposure, then 8 days without inhibitor. In outline:
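SBcl2 cells exposed to test compound at 1 µM for 0, 12, 24 or 48 hr. Equal numbers of viable cells from each condition then replated at low density and grown 8 days in inhibitor-free medium. Colony-forming ability compared across exposure times.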

The test system of series [3] is caspase 3/7 in SBcl2 cells. The series can be described thus: Caspase 3/7 activity assay. The class given is cell-based. The settings on record: SBcl2, 5 µM, 24 hr.
The subject of the next series is SBcl2 cells. The series can be described thus: DNA fragmentation. Format: cell-based. The settings on record: 24 hr. In outline:
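SBcl2 cells treated 24 hr with test compound (5 or 0.5 µM) alone, or at 0.5 µM together with pan-caspase inhibitor Z-VAD-FMK (100 µM). Sub-G1 (fragmented DNA) fraction measured by flow cytometry. Mean of duplicates with SD.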

For series [4] the following is noted: cited from earlier work.
The subject of another series is mice. Conditions: administered orally or intraperitoneally to mice; cited from earlier work.
The test system of series [5] is normal primary cells or cell lines. The settings on record: at the concentrations employed herein; cited from earlier work.
For series [6], the system named is cancer cells with activation of RAS or RAS signaling. The series can be described thus: "Ras-specific" cytotoxicity.
Series [7] deals with MKK4-JNK-H2AX pathway in SBcl2 cells. The series can be described thus: Immunoblot analysis of JNK pathway signaling. The class given is cell-based. Conditions: pre-treatment 50 µM, data not shown.

PKCδ, sequence (Q05655 whole entry): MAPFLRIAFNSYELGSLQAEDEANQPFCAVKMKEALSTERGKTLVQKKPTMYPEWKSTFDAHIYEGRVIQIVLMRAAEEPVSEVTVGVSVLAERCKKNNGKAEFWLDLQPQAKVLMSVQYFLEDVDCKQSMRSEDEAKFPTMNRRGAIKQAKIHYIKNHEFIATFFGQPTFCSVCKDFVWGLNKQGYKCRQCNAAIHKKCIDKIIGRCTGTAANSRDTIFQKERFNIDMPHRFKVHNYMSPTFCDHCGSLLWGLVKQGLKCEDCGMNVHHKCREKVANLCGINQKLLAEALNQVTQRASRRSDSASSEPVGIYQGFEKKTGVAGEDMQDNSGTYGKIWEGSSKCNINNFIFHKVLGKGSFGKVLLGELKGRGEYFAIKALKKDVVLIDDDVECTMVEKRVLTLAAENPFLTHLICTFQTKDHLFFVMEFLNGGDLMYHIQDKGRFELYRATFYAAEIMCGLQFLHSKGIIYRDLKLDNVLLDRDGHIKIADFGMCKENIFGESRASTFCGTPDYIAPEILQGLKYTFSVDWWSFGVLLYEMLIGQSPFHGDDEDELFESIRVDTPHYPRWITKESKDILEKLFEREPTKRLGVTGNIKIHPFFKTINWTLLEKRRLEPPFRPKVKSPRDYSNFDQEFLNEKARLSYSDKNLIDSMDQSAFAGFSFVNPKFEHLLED

For the compound `CCCS(=O)(=O)Nc1ccc(F)c(C(=O)c2c[nH]c3ncc(-c4ccc(Cl)cc4)cc23)c1F` [PLX4032, vemurafenib], the “Cytotoxicity to parental cells” value in series [1] is listed as “cytotoxic”.
Take `CC(=O)c1c(O)c(C)c(O)c(Cc2c(O)c3c(c(C(=O)/C=C/c4ccccc4)c2O)OC(C)(C)C=C3)c1O` [Rottlerin, rottlerin]: the IC50 on PKCδ (PKCδ IC50, in vitro kinase assay) is 3 to 5 µM. For the same compound, the “PKCδ/PKCα Selectivity” value at PKCδ (PKCδ over PKCα) was 28-fold. Moreover, the “Cell proliferation (MTS)” value is “intermediate inhibitory effects” in [2] (2 µM) and “consistently inhibited proliferation of all cell lines” in [2] (5 µM). The “Reduction in the number of colonies” value in the series with SBcl2 melanoma cells is “approximately 40 fold”. In addition, in series [3], the “Increase in caspase 3/7 activity vs vehicle (DMSO)” value is given as 5 fold. In addition, the “Proportion of sub-G1 population (fragmented DNA)” value in the series with SBcl2 cells (SBcl2, 5 µM) is reported as “significantly higher”. Further, the Aqueous solubility entry in series [4] was “moderate”. The Tolerability entry in the series with mice is “well-tolerated”. The “Cytostatic or cytotoxic effect on normal cells” value in series [5] is listed as “not cytostatic or cytotoxic”. Also, the “"Ras-specific" Cytotoxicity” value in series [6] was in the range of 3 to 5 µM.
Regarding “carbobenzoxy-valyl-alanyl-aspartyl-[Omethyl]-fluoromethylketone [Z-VAD-FMK]”, in the series with SBcl2 cells (SBcl2 pretreated with 100 µM, B106 0.5 µM), the “B106-induced DNA fragmentation” value is reported as “significantly abrogated”. The “B106-induced caspase 3 cleavage (immunoblot)” value in series [7] is recorded as “prevented”.
